Laboratory results published in ChEMBL document CHEMBL5303300, “EUbOPEN Chemogenomics Library - Multiplex” (2023).
“And” between values parts separate entries of the source, which are not always exact repeats. Equal entries are not always repeated.

Key:
[1] = system: HEK-293T; test: Multiplex assay against HEK293T; format: toxicity, cell-based; conditions: human, number of replicates 2
Outline: (§1)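 Cells were classed with CellPathfinder machine-learning gating, first as Hoechst high-intensity objects or normal cells, then (normal cells) as healthy, pyknosed or fragmented nuclei, and finally (pyknosed cells) as mitotic or apoptotic. Staining of live cells at seeding used Hoechst33342, BioTracker Green Microtubule Cytoskeleton Dye, MitoTracker Red and Annexin V Alexa Fluor 680, with imaging on a CQ1 microscope at 37°C and 5% CO2 after compound addition. Tubulin, mitochondrial-mass and membrane-permeability phenotypes are per cents of healthy-nucleus cells.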

[2] = system: U2OS; test: Multiplex assay against U2OS; format: toxicity, cell-based; conditions: human, number of replicates 2; outline: as §1
[3] = 24 h, 1 µM, compound concentration 1 uM
[4] = 24 h, 10 µM, compound concentration 10 uM
[5] = 48 h, 1 µM, compound concentration 1 uM
[6] = 48 h, 10 µM, compound concentration 10 uM
[7] = 12 h, 1 µM, compound concentration 1 uM
[8] = 12 h, 10 µM, compound concentration 10 uM

Structure (SMILES): COc1ncc(-c2cc(-c3ncc(CN4C[C@@H](C)O[C@@H](C)C4)o3)c3cn[nH]c3c2)cc1NS(C)(=O)=O
- Population Mitotic Cells (%) [1, 3]: 59% and 45%
- Population Normal (%) [1, 3]: 87% and 89%
- Population Pyknosed Nuclei (%) [1, 3]: 6% and 10%
- Population Tubulin-Different-Phenotype (%) [1, 3]: 37% and 44%
- Total Cell Count [1, 3]: 1173 and 987
- Population Apoptotic (%) [1, 4]: 46% and 45%
- Population Fragmented Nuclei (%) [1, 4]: 4%
- Population Healthy Nuclei (%) [1, 4]: 82% and 76%
- Population Hoechst High Intensity Objects (%) [1, 4]: 9% and 10%
- Population Membrane Permeable-Phenotype (%) [1, 4]: 1%
- Population Mitochondria Different-Phenotype (%) [1, 4]: 41% and 44%
- Population Mitotic Cells (%) [1, 4]: 53% and 54%
- Population Normal (%) [1, 4]: 90% and 89%
- Population Pyknosed Nuclei (%) [1, 4]: 13% and 19%
- Population Tubulin-Different-Phenotype (%) [1, 4]: 79% and 86%
- Total Cell Count [1, 4]: 379 and 373
- Population Apoptotic (%) [1, 5]: 13% and 26%
- Population Fragmented Nuclei (%) [1, 5]: 15% and 9%
- Population Healthy Nuclei (%) [1, 5]: 81% and 85%
- Population Hoechst High Intensity Objects (%) [1, 5]: 11%
- Population Membrane Permeable-Phenotype (%) [1, 5]: 7% and 2%
- Population Mitochondria Different-Phenotype (%) [1, 5]: 0% and 2%
- Population Mitotic Cells (%) [1, 5]: 86% and 73%
- Population Normal (%) [1, 5]: 88%
- Population Pyknosed Nuclei (%) [1, 5]: 2% and 4%
- Population Tubulin-Different-Phenotype (%) [1, 5]: 22% and 30%
- Total Cell Count [1, 5]: 2777 and 1879
- Population Apoptotic (%) [1, 6]: 55% and 40%
- Population Fragmented Nuclei (%) [1, 6]: 6% and 4%
- Population Healthy Nuclei (%) [1, 6]: 87% and 83%
- Population Hoechst High Intensity Objects (%) [1, 6]: 13% and 9%
- Population Membrane Permeable-Phenotype (%) [1, 6]: 2% and 3%
- Population Mitochondria Different-Phenotype (%) [1, 6]: 18% and 21%
- Population Mitotic Cells (%) [1, 6]: 44% and 59%
- Population Normal (%) [1, 6]: 86% and 90%
- Population Pyknosed Nuclei (%) [1, 6]: 6% and 11%
- Population Tubulin-Different-Phenotype (%) [1, 6]: 74% and 82%
- Total Cell Count [1, 6]: 527 and 510
- Population Apoptotic (%) [2, 7]: 66% and 57%
- Population Fragmented Nuclei (%) [2, 7]: 3% and 13%
- Population Healthy Nuclei (%) [2, 7]: 85% and 69%
- Population Hoechst High Intensity Objects (%) [2, 7]: 0%
- Population Membrane Permeable-Phenotype (%) [2, 7]: 1% and 0%
- Population Mitochondria Different-Phenotype (%) [2, 7]: 0%
- Population Mitotic Cells (%) [2, 7]: 33% and 42%
- Population Normal (%) [2, 7]: 99% and 100%
- Population Pyknosed Nuclei (%) [2, 7]: 11% and 16%
- Population Tubulin-Different-Phenotype (%) [2, 7]: 84% and 43%
- Population Apoptotic (%) [2, 8]: 50% and 64%
- Population Healthy Nuclei (%) [2, 8]: 68% and 77%
- Population Hoechst High Intensity Objects (%) [2, 8]: 0%
- Population Membrane Permeable-Phenotype (%) [2, 8]: 12% and 10%
- Population Mitochondria Different-Phenotype (%) [2, 8]: 0% and 5%
- Population Mitotic Cells (%) [2, 8]: 50% and 35%
- Population Normal (%) [2, 8]: 100% and 99%
- Population Pyknosed Nuclei (%) [2, 8]: 10% and 18%
- Population Tubulin-Different-Phenotype (%) [2, 8]: 48% and 45%
- Population Apoptotic (%) [2, 3]: 65% and 87%
- Population Fragmented Nuclei (%) [2, 3]: 1% and 9%
- Population Healthy Nuclei (%) [2, 3]: 87% and 75%
- Population Hoechst High Intensity Objects (%) [2, 3]: 0%
- Population Membrane Permeable-Phenotype (%) [2, 3]: 1% and 0%
- Population Mitochondria Different-Phenotype (%) [2, 3]: 0%
- Population Mitotic Cells (%) [2, 3]: 34% and 12%
- Population Normal (%) [2, 3]: 99% and 100%
- Population Pyknosed Nuclei (%) [2, 3]: 10% and 15%
- Population Tubulin-Different-Phenotype (%) [2, 3]: 82% and 47%
- Population Apoptotic (%) [2, 4]: 64% and 74%
- Population Healthy Nuclei (%) [2, 4]: 49% and 69%
- Population Hoechst High Intensity Objects (%) [2, 4]: 0%
- Population Membrane Permeable-Phenotype (%) [2, 4]: 0% and 8%
- Population Mitochondria Different-Phenotype (%) [2, 4]: 7% and 9%
- Population Mitotic Cells (%) [2, 4]: 35% and 25%
- Population Normal (%) [2, 4]: 100%
- Population Pyknosed Nuclei (%) [2, 4]: 26% and 23%
- Population Tubulin-Different-Phenotype (%) [2, 4]: 76% and 49%
- Population Apoptotic (%) [2, 5]: 65% and 69%
- Population Fragmented Nuclei (%) [2, 5]: 2% and 7%
- Population Healthy Nuclei (%) [2, 5]: 87% and 72%
- Population Hoechst High Intensity Objects (%) [2, 5]: 0%
- Population Membrane Permeable-Phenotype (%) [2, 5]: 1% and 0%
- Population Mitochondria Different-Phenotype (%) [2, 5]: 0%
- Population Mitotic Cells (%) [2, 5]: 34% and 30%
- Population Normal (%) [2, 5]: 99% and 100%
- Population Pyknosed Nuclei (%) [2, 5]: 10% and 19%
- Population Tubulin-Different-Phenotype (%) [2, 5]: 81% and 43%
- Population Apoptotic (%) [2, 6]: 76% and 81%
- Population Healthy Nuclei (%) [2, 6]: 55% and 62%
- Population Hoechst High Intensity Objects (%) [2, 6]: 0%
- Population Membrane Permeable-Phenotype (%) [2, 6]: 7% and 8%
- Population Mitochondria Different-Phenotype (%) [2, 6]: 10% and 12%
- Population Mitotic Cells (%) [2, 6]: 23% and 18%
- Population Normal (%) [2, 6]: 100%
- Population Pyknosed Nuclei (%) [2, 6]: 25% and 30%
- Population Tubulin-Different-Phenotype (%) [2, 6]: 63% and 50%
